{
  "source": "ChEMBL document CHEMBL1122461",
  "about": "“Antiviral compounds. 1. Structure-activity relationship of some antiviral enediones derived from aldehydo sugars” (1983)",
  "key": {"Human alphaherpesvirus 1 [1]": {"test_system": "Human alphaherpesvirus 1", "test": "Antiviral activity against HSV-1 (Herpes simplex virus)", "type": "functional", "summary_of_the_method": "(§1)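 Disk-diffusion gradient assay. BSC1 (M199) or Vero (RPMI) monolayers with 10% inactivated calf serum are infected to give confluent plaques. They are overlaid with Eagle's/1% agar/5% calf serum. A 5-mm paper disk soaked in compound (5 mg/mL in DMSO) is placed centrally, then 3–4 days at 37 °C, fix and stain. Diameter of the destroyed central zone = toxicity. Plaque-free diameter minus toxic diameter = antiviral activity.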"}, "Semliki Forest virus": {"test_system": "Semliki Forest virus", "test": "Antiviral activity against forest virus", "type": "functional", "summary_of_the_method": "as §1"}, "Vaccinia virus": {"test_system": "Vaccinia virus", "test": "Antiviral activity against Vaccinia virus", "type": "functional, Orthopoxvirus vaccinia", "design": "unit not given here", "summary_of_the_method": "as §1"}, "Vero": {"test_system": "Vero", "test": "Cytotoxicity against BSCL and Vero cells", "type": "functional, Chlorocebus sabaeus", "summary_of_the_method": "as §1"}, "BSC-1 [2]": {"test_system": "BSC-1", "test": "Inhibition of cellular DNA synthesis in BSCL cells at the dose of 17.0 ug/mL.", "type": "functional, Cercopithecidae", "conditions": "Chlorocebus aethiops", "summary_of_the_method": "(§2)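 HSV-1-infected BSC1 cells labelled with [3H]thymidine (2 μCi/mL) from 3 h post-infection and harvested at 22 h. Lysed with 1% SDS and 0.3 mg/mL Pronase for 5 h at 37 °C. DNA banded on CsCl gradient (pH 8.0, 35000 rpm, 20 °C, 48 h). TCA-precipitable radioactivity in viral and cellular DNA peaks is summed and expressed as % of infected untreated culture.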"}, "Human alphaherpesvirus 1 [3]": {"test_system": "Human alphaherpesvirus 1", "test": "Growth inhibition against HSV-1 virus in BSCL cells at the dose of 17.0 ug/mL and 22h time of treatment.", "type": "functional", "conditions": "Human alphaherpesvirus 1, BSCL", "summary_of_the_method": "(§3)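 HSV-1 grown 22 h in BSC1 cells in the presence of compound after infection at 1 pfu/cell (1 h, 37 °C, wash, medium with 2% calf serum). Virus yield is titred by plaque assay on agar overlay: 4 days at 37 °C, crystal violet stain, plaque count. Reported as % inhibition of virus growth.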"}, "Human alphaherpesvirus 1 [4]": {"test_system": "Human alphaherpesvirus 1", "test": "Inhibition of viral DNA synthesis in HSV-1 virus at the dose of 17.0 ug/mL.", "type": "functional", "summary_of_the_method": "as §2"}, "BSC-1 [5]": {"test_system": "BSC-1", "test": "Inhibition of cellular DNA synthesis in BSCL cells at the dose of 1.4 ug/mL.", "type": "functional, Cercopithecidae", "conditions": "Chlorocebus aethiops", "summary_of_the_method": "as §2"}, "Human alphaherpesvirus 1 [6]": {"test_system": "Human alphaherpesvirus 1", "test": "Inhibition of viral DNA synthesis in HSV-1 virus at the dose of 1.4 ug/mL.", "type": "functional", "summary_of_the_method": "as §2"}, "Human alphaherpesvirus 1 [7]": {"test_system": "Human alphaherpesvirus 1", "test": "Growth inhibition against HSV-1 virus in BSCL cells at the dose of 1.4 ug/mL and 22h time of treatment.", "type": "functional", "conditions": "Human alphaherpesvirus 1, BSCL", "summary_of_the_method": "as §3"}, "BSC-1 [8]": {"test_system": "BSC-1", "test": "Inhibition of cellular DNA synthesis in BSCL cells at the dose of 0.8 ug/mL.", "type": "functional, Cercopithecidae", "conditions": "Chlorocebus aethiops", "summary_of_the_method": "as §2"}, "Human alphaherpesvirus 1 [9]": {"test_system": "Human alphaherpesvirus 1", "test": "Growth inhibition against HSV-1 virus in BSCL cells at the dose of 0.8 ug/mL and 22h time of treatment.", "type": "functional", "conditions": "Human alphaherpesvirus 1, BSCL", "summary_of_the_method": "as §3"}, "Human alphaherpesvirus 1 [10]": {"test_system": "Human alphaherpesvirus 1", "test": "Inhibition of viral DNA synthesis in HSV-1 virus at the dose of 0.8 ug/mL.", "type": "functional", "summary_of_the_method": "as §2"}},
  "data": [
    {"smiles": "CC(=O)/C(=C\\[C@@H]1O[C@H](c2ccccc2)O[C@@H]2CO[C@@H](c3ccccc3)O[C@@H]12)C(=O)c1ccccc1", "values": [
      {"measurement": "Antiviral activity", "setting": "Human alphaherpesvirus 1 [1]", "result": 12, "unit": "mm"},
      {"measurement": "Antiviral activity", "setting": "Semliki Forest virus", "result": 0, "unit": "mm"},
      {"measurement": "Antiviral activity", "setting": "Vaccinia virus", "result": 8},
      {"measurement": "Cytotoxicity", "setting": "Vero", "result": 14, "unit": "mm"}
    ]},
    {"smiles": "O=C1OCC/C1=C\\[C@@H]1O[C@H](c2ccccc2)O[C@@H]2CO[C@@H](c3ccccc3)O[C@@H]12", "values": [
      {"measurement": "Antiviral activity", "setting": "Human alphaherpesvirus 1 [1]", "result": 0, "unit": "mm"},
      {"measurement": "Antiviral activity", "setting": "Semliki Forest virus", "result": 0, "unit": "mm"},
      {"measurement": "Antiviral activity", "setting": "Vaccinia virus", "result": 14},
      {"measurement": "Cytotoxicity", "setting": "Vero", "result": 3, "unit": "mm"}
    ]},
    {"smiles": "CC(=O)C(=C[C@@H]1O[C@H](c2ccccc2)O[C@@H]2CO[C@@H](c3ccccc3)O[C@@H]12)C(C)=O", "values": [
      {"measurement": "inhibition at 17 µg/mL", "setting": "BSC-1 [2]", "result": 80.7, "unit": "%"},
      {"measurement": "Antiviral activity", "setting": "Human alphaherpesvirus 1 [1]", "result": 11, "unit": "mm"},
      {"measurement": "inhibition at 17 µg/mL", "setting": "Human alphaherpesvirus 1 [3]", "result": 95.5, "unit": "%"},
      {"measurement": "inhibition at 17 µg/mL", "setting": "Human alphaherpesvirus 1 [4]", "result": 50.9, "unit": "%"},
      {"measurement": "Antiviral activity", "setting": "Semliki Forest virus", "result": 0, "unit": "mm"},
      {"measurement": "Antiviral activity", "setting": "Vaccinia virus", "result": 5},
      {"measurement": "Cytotoxicity", "setting": "Vero", "result": 10, "unit": "mm"}
    ]},
    {"smiles": "Nc1ccn([C@@H]2O[C@H](CO)[C@@H](O)[C@@H]2O)c(=O)n1", "note": "[CYTARABINE]", "values": [
      {"measurement": "inhibition at 1.4 µg/mL", "setting": "BSC-1 [5]", "result": 38.3, "unit": "%"},
      {"measurement": "inhibition at 1.4 µg/mL", "setting": "Human alphaherpesvirus 1 [6]", "result": 0, "unit": "%"},
      {"measurement": "inhibition at 1.4 µg/mL", "setting": "Human alphaherpesvirus 1 [7]", "result": 93.6, "unit": "%"}
    ]},
    {"smiles": "CC(=O)OCC(OC(C)=O)C(OC(C)=O)C(C=C(C(C)=O)C(C)=O)OC(C)=O", "note": "(stereo unspecified)", "values": [
      {"measurement": "Antiviral activity", "setting": "Human alphaherpesvirus 1 [1]", "result": 11, "unit": "mm"},
      {"measurement": "Antiviral activity", "setting": "Semliki Forest virus", "result": 0, "unit": "mm"},
      {"measurement": "Antiviral activity", "setting": "Vaccinia virus", "result": 0},
      {"measurement": "Cytotoxicity", "setting": "Vero", "result": 13, "unit": "mm"}
    ]},
    {"smiles": "CC(=O)OC(C=C(C(C)=O)C(C)=O)C(OC(=O)c1ccccc1)C(COC(=O)c1ccccc1)OC(C)=O", "note": "(stereo unspecified)", "values": [
      {"measurement": "Antiviral activity", "setting": "Human alphaherpesvirus 1 [1]", "result": 4, "unit": "mm"},
      {"measurement": "Antiviral activity", "setting": "Semliki Forest virus", "result": 4, "unit": "mm"},
      {"measurement": "Antiviral activity", "setting": "Vaccinia virus", "result": 6},
      {"measurement": "Cytotoxicity", "setting": "Vero", "result": 2, "unit": "mm"}
    ]},
    {"smiles": "CC(=O)OCC(OC(C)=O)C(OC(C)=O)C(OC(C)=O)C(C=C(C(C)=O)C(C)=O)OC(C)=O", "note": "(stereo unspecified)", "values": [
      {"measurement": "Antiviral activity", "setting": "Human alphaherpesvirus 1 [1]", "result": 1, "unit": "mm"},
      {"measurement": "Antiviral activity", "setting": "Semliki Forest virus", "result": 0, "unit": "mm"},
      {"measurement": "Antiviral activity", "setting": "Vaccinia virus", "result": 3},
      {"measurement": "Cytotoxicity", "setting": "Vero", "result": 8, "unit": "mm"}
    ]},
    {"smiles": "O=C[C@@H]1O[C@H](c2ccccc2)O[C@@H]2CO[C@@H](c3ccccc3)O[C@@H]12", "values": [
      {"measurement": "Antiviral activity", "setting": "Human alphaherpesvirus 1 [1]", "result": 8, "unit": "mm"},
      {"measurement": "Antiviral activity", "setting": "Semliki Forest virus", "result": 6, "unit": "mm"},
      {"measurement": "Antiviral activity", "setting": "Vaccinia virus", "result": 12},
      {"measurement": "Cytotoxicity", "setting": "Vero", "result": 8, "unit": "mm"}
    ]},
    {"smiles": "CC(=O)/C(=C\\[C@@H]1O[C@H](c2ccccc2)O[C@H](CC(=O)Oc2ccccc2)[C@H]1C(=O)Oc1ccccc1)C(=O)Nc1ccccc1", "values": [
      {"measurement": "Antiviral activity", "setting": "Human alphaherpesvirus 1 [1]", "result": 2, "unit": "mm"},
      {"measurement": "Antiviral activity", "setting": "Semliki Forest virus", "result": 0, "unit": "mm"},
      {"measurement": "Antiviral activity", "setting": "Vaccinia virus", "result": 9},
      {"measurement": "Cytotoxicity", "setting": "Vero", "result": 4, "unit": "mm"}
    ]},
    {"smiles": "O=c1[nH]c(=O)n([C@H]2C[C@H](O)[C@@H](CO)O2)cc1I", "note": "[IDOXURIDINE]", "values": [
      {"measurement": "inhibition at 0.8 µg/mL", "setting": "BSC-1 [8]", "result": 21.5, "unit": "%"},
      {"measurement": "inhibition at 0.8 µg/mL", "setting": "Human alphaherpesvirus 1 [9]", "result": 71.3, "unit": "%"},
      {"measurement": "inhibition at 0.8 µg/mL", "setting": "Human alphaherpesvirus 1 [10]", "result": 31.1, "unit": "%"}
    ]}
  ]
}
